Ecoli rRNA inh: inhibits bacterial ribosomal RNA function over humanized ribosomes | E. coli WT GFP vs humanized-ribosome RFP mutants, fluorescence, 24 h; hits give low values; DMSO median 0, no signal -100 | GFP signal change (wild-type ribosome), % (concentration not given with the values) | 350,000 tested, 1.6% active;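 active means significant combined selectivity score with lowered wild-type GFP, culture density cut under 30%, mutant RFP and density less affected; inactive means any of these conditions unmet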
Mot1-301 SUMO: SUMOylation pathway inhibition by Mot1-301 growth rescue | S. cerevisiae Mot1-301 growth rescue, ATP luminescence, 38.5C; percent above DMSO median, 100 means doubled | growth rescue, % at 18.8 µM | 320,000 tested, 1% active | AID 2716;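 active means every valid replicate shows activation above 250% relative to neutral control wells; inactive means the rest, any valid replicate at or below 250%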;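 further: OY570 slx delta 5 strain wells were the positive control but not used for scaling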
PglD DTNB: inhibitors of Campylobacter jejuni PglD acetyltransferase; 360,000 tested, 0.098% active; inhibition, % at 12.5 µM; purified PglD enzyme, DTNB colorimetric CoA detection; AID 602405; in the data active means inhibition above about 16%, passing the limit was not always enough
CR mimetic SO: yeast age-related superoxide inhibition as caloric restriction mimetic; S. cerevisiae aged cells, superoxide DHE fluorescence; hits give low values; superoxide response (% of plate mean), % at 10 µM; 330,000 tested, 0.18% active; AID 2690;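 active means superoxide response under a set limit, about three screen SD below normal, cut at about 65% in these data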;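 further: yeast aged for seven days with compound at 30 °C before DHE staining; 100% = average MFI of all compound-treated wells on the plate with controls excluded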
Cneo AK release: Cryptococcus neoformans lysis via adenylate kinase release | C. neoformans lysis, adenylate kinase release luminescence, 4 h; normalised: neutral wells 0, clomiphene wells 100 | lysis activity, % at 15 µM | 360,000 tested, 0.2% active;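 active means mean lysis activity across replicates of at least 80%, whatever share of replicates individually reach that level; inactive means mean lysis activity below 80%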
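Test system: log-phase Cryptococcus neoformans yeast cells. Input: 5 × 10^6 yeast cells/mL. Medium: fresh YPD growth medium. Doses: single dose. Incubation: static 4 h at 37 °C with compound, 1 h detection. Measured by: luminescent adenylate kinase detection reagent. Read-out: signal increase indicating cell lysis. Benchmarks: Clomiphene.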
* = called active by the depositor; · = no result shown. The list is not random: actives were taken first. Their share in the collection is about 2.2%.

SMILES	Ecoli rRNA inh	Mot1-301 SUMO	PglD DTNB	CR mimetic SO	Cneo AK release
COc1cc(C(=O)NC(=S)Nc2ccccc2N2CCOCC2)cc(OC)c1OC	-6	8	-6	103	80*
CCn1c2ccccc2c2cc(NC(=O)c3ccco3)ccc21	-35*	13	2	107	1
C[C@H](CO)N1C[C@H](C)[C@H](CN(C)Cc2ccccc2)OCCCC[C@H](C)Oc2ccc(NS(=O)(=O)c3cccs3)cc2C1=O	2	·	0	·	91*
CCc1cccc(NC(=S)N2CCC(c3ccccc3)C2)c1 (stereo not given)	-27	0	·	85	·
Clc1ccccc1-c1ccc2ncnc(NCc3ccc4c(c3)OCO4)c2c1	-3	629*	-2	83	-1
CCC(=O)NCc1c(Cl)cccc1-n1cccc1	·	-2	·	93	·
Cn1cnc2cc(NC(=O)c3ccc(Cl)cc3)ccc21	-5	7	-1	94	-3
Cc1cc(NC(=S)Nc2cccnc2)ccc1Br	-46*	2	6	102	-1
COc1ccc(NC(=O)N[C@@H]2CC[C@@H](CCNS(=O)(=O)c3cccc(Cl)c3)O[C@H]2CO)cc1	-10	·	-1	·	-2
C[C@@H]1CN([C@H](C)CO)S(=O)(=O)c2ccc(C#C[C@@H](C)O)cc2O[C@H]1CN(C)C(=O)C1CC1	1	·	-1	·	4
C[C@H]1CN([C@@H](C)CO)S(=O)(=O)c2ccc(C#Cc3ccccn3)cc2O[C@@H]1CN(C)Cc1ccccc1	-9	·	1	·	107*
O=C(COC(=O)Cc1ccc(Cl)cc1)NCCc1ccccc1	-24*	20	1	117	-1
S=C(Nc1ccccc1)N1CCN(c2ccccn2)CC1	-3	2	·	101	·
O=C(COC(=O)C1=COCCO1)Nc1ccc(F)c(F)c1	13	609*	-6	100	-2
CC(C)NC(=O)N[C@H]1CC[C@@H](CCNC(=O)C2CC2)O[C@H]1CO	0	·	-3	·	92*
C[C@H](NC(=O)[C@H](Cc1ccccc1)n1c(=O)[nH]c2ccccc2c1=O)C(=O)N1CCC[C@H]1C(=O)O	8	-9	1	131	-1
C/C(=N\NC(=O)c1cccc(O)c1)c1cccc(NC(=O)c2ccc(F)cc2)c1	-6	2	0	82	-8
CN(CCO)c1cnccn1	8	580*	·	104	·
CCc1nnc(NC(=O)COc2ccc3c(c2)OCO3)s1	2	260*	·	98	·
C[C@@H]1CN([C@@H](C)CO)C(=O)Cc2cc(NC(=O)Nc3ccccc3)ccc2O[C@H]1CN(C)Cc1ccc(C(=O)O)cc1	-3	·	0	·	1
COC(=O)/C(=C/Nc1cccc2ccccc12)[N+](=O)[O-]	-21*	63	·	100	·
Cc1ccc([C@@H]2CC=C(C(=O)O)[C@H](c3cccc(F)c3)N2S(=O)(=O)c2ccccc2C)cc1	·	280*	6	97	-2
N#C/C(=C\c1c[nH]c2ccccc12)c1nnc2n1CCCCC2	·	0	-13	92	0
COCC(=O)N(C)C[C@@H]1Oc2ncc(-c3ccccc3C)cc2C(=O)N([C@@H](C)CO)C[C@H]1C	4	·	-2	·	-5
Cc1ccc(C)c(C(=O)COC(=O)C(C)N2C(=O)C3C4CCC(C4)C3C2=O)c1 (stereo not given)	-29*	-15	4	83	0
CCC(=O)N1[C@H](CO)[C@@H](c2ccc(-c3cccnc3)cc2)[C@@H]1CN(C)C(C)=O	0	·	-2	·	104*
N#C[C@H]1[C@H](c2ccc(C#Cc3ccc(F)cc3)cc2)[C@H](CO)N1C(=O)Cc1ccncc1	-8	·	3	·	42

Screening data deposited in PubChem by several laboratories.
